In ChEMBL document CHEMBL3232813, “The identification, analysis and structure-based development of novel inhibitors of 6-hydroxymethyl-7,8-dihydropterin pyrophosphokinase” (Bioorg Med Chem, 2014):
pIC50, pKd: −log10 of the molar value. The source made the active and inactive calls. The rule behind the calls is not given here.

Legend:
[1] = target: T1, 2-amino-4-hydroxy-6-hydroxymethyldihydropteridine pyrophosphokinase (Escherichia coli (strain K12)) (UniProt P26281); experiment: Inhibition of GST-tagged Escherichia coli HPPK expressed in Escherichia coli using 6-hydroxymethyl-7,8-dihydropterin hydrochloride as substrate at 250 uM after 20 mins by luminescence assay
T1 sequence (whole entry): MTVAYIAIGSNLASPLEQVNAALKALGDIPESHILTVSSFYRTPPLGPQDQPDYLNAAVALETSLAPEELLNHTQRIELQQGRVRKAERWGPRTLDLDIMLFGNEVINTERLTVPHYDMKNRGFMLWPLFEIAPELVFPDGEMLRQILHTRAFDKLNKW
Outline: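 GST tag cleaved from E. coli HPPK; 5 ng enzyme used. Reaction contained 0.75 µM dihydropterin substrate, 0.75 µM ATP, 100 mM Tris-HCl pH 8.5, 10 mM MgCl2, 10 mM BME, 0.01% Tween 20, 0.01% BSA and 5% DMSO. Compound present at 250 µM. Ran 20 min at 23 °C. Unconsumed ATP read by Kinase-Glo luminescence and reported as % inhibition.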

[2] = target: T1, 2-amino-4-hydroxy-6-hydroxymethyldihydropteridine pyrophosphokinase (Escherichia coli (strain K12)); experiment: Binding affinity to GST-tagged Escherichia coli HPPK expressed in Escherichia coli by ITC method
[3] = target: T2, 2-amino-4-hydroxy-6-hydroxymethyldihydropteridine pyrophosphokinase (Escherichia coli (strain K12), UniProt P26281); experiment: Binding affinity to GST-tagged Escherichia coli HPPK expressed in Escherichia coli by SPR assay based alternative equilibrium affinity method in presence of AMP-CPP
T2 sequence (P26281 whole entry): T1 sequence (whole entry)
Outline: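 E. coli HPPK expressed as a GST fusion, with the tag removed by thrombin. Minimally biotinylated and captured on a neutravidin chip. SPR run at 20 °C in 20 mM Tris pH 8.5, 100 mM NaCl, 10 mM MgCl2, 1 mM TCEP, 10% glycerol, 5% DMSO, with 2 µM AMPCPP. Compounds injected as a 3-fold series from 100 µM at 80 µL/min. Data double-referenced and fitted to a 1:1 model.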

[4] = target: T2, 2-amino-4-hydroxy-6-hydroxymethyldihydropteridine pyrophosphokinase; experiment: Inhibition of GST-tagged Escherichia coli HPPK expressed in Escherichia coli using 6-hydroxymethyl-7,8-dihydropterin hydrochloride as substrate after 20 mins by luminescence assay
Outline: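 GST tag cleaved from E. coli HPPK; 5 ng enzyme used. Reaction contained 0.75 µM dihydropterin substrate, 0.75 µM ATP, 100 mM Tris-HCl pH 8.5, 10 mM MgCl2, 10 mM BME, 0.01% Tween 20, 0.01% BSA and 5% DMSO. Ran 20 min at 23 °C. Remaining ATP read by Kinase-Glo luminescence.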

[5] = target: T1, 2-amino-4-hydroxy-6-hydroxymethyldihydropteridine pyrophosphokinase (Escherichia coli (strain K12)); experiment: Binding affinity to GST-tagged Escherichia coli HPPK expressed in Escherichia coli by SPR assay in absence of AMP-CPP
Outline: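 Thrombin-cleaved EcHPPK (GST removed), minimally biotinylated and captured (~3000–3700 RU) on a neutravidin chip. SPR at 20 °C, no AMPCPP, in 20 mM Tris pH 8.5, 100 mM NaCl, 10 mM MgCl2, 1 mM TCEP, 0.005% Tween20, 10% glycerol, 5% DMSO. Compounds run as 3-fold dilution series. Data double-referenced, solvent-corrected, fitted to a 1:1 model for K_D.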

Compound	inhibition [1]	Activity [2]	pKd [3]	pIC50 [4]	Activity [5]
Cc1ccc(C(=O)C(C)Sc2nc3nc(N)[nH]c(=O)c3[nH]2)cc1 (centres undefined)	13%	–	–	–	–
NC1N=C(O)c2nc(CO)cnc2N1 (centres undefined)	–	Active	–	–	–
Nc1nc2nc[nH]c2c(=O)[nH]1 [GUANINE]	–	–	4.42	–	–
Nc1nc2[nH]c(S)nc2c(=O)[nH]1	18%	–	< 4.00	–	–
Nc1nc(O)nc2nc[nH]c12 [ISOGUANINE]	–	–	5.12	–	–
CC(Sc1nc2nc(N)[nH]c(=O)c2[nH]1)C(=O)c1ccccc1 (centres undefined)	10%	–	–	–	–
Nc1nc2[nH]cnc2c(=S)[nH]1	51%	–	–	–	–
Nc1nc2nc(SCC(=O)c3ccc(OCCN4CCOCC4)cc3)[nH]c2c(=O)[nH]1	5%	–	–	–	–
Nc1nc2nc(SCCN3CCOCC3)[nH]c2c(=O)[nH]1	7%	–	–	–	–
Cc1ccccc1C(=O)CSc1nc2nc(N)[nH]c(=O)c2[nH]1	48%	–	4.72	3.61	–
N#Cc1ccc(C(=O)CSc2nc3nc(N)[nH]c(=O)c3[nH]2)cc1	68%	–	4.41	4.06	–
Nc1nc2nc(SC(=O)c3ccc(F)cc3)[nH]c2c(=O)[nH]1	16%	–	–	–	–
COc1ccc(C(=O)CSc2nc3nc(N)[nH]c(=O)c3[nH]2)cc1	74%	–	4.84	4.36	–
Nc1nc2nc(SCC(=O)c3ccc(F)cc3)[nH]c2c(=O)[nH]1	73%	–	4.95	4.10	–
Nc1nc2nc(SCC(=O)c3ccc(O)cc3)[nH]c2c(=O)[nH]1	77%	–	5.24	4.09	–
COc1ccccc1C(=O)CSc1nc2nc(N)[nH]c(=O)c2[nH]1	12%	–	–	–	–
Nc1nc(O)c2nc(SCC(=O)N3CCOCC3)[nH]c2n1	6%	–	–	–	–
Cc1nc2c(=O)[nH]c(N)nc2[nH]1	–	–	4.74	–	–
Cc1cccc(C(=O)CSc2nc3nc(N)[nH]c(=O)c3[nH]2)c1	77%	–	5.23	4.29	–
Cc1ccc(C(=O)CSc2nc3nc(N)[nH]c(=O)c3[nH]2)cc1	80%	–	5.17	4.19	–
Nc1nc2[nH]cnc2c(=O)[nH]1	48%	–	–	–	–
Nc1nc2nc(SCC(=O)c3ccccc3)[nH]c2c(=O)[nH]1	75%	–	5.01	3.86	inactive
N#Cc1ccc(CSc2nc3nc(N)[nH]c(=O)c3[nH]2)cc1	53%	–	4.54	3.60	inactive
